Laboratory results taken from ChEMBL document CHEMBL3351346, “Design, synthesis, structure-function relationship, bioconversion, and pharmacokinetic evaluation of ertapenem prodrugs” (J Med Chem, 2014).

Legend:
[1] = Stability in rat plasma assessed as compound remaining at 50 uM at 37 degC after 60 mins by LC-MS/MS method; format: ADME, cell-free; settings: read-out: Stability
Summary of the method: (§1)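 Prodrugs were incubated in rat or human plasma for 60 min. Disappearance of prodrug and concomitant appearance of ertapenem were followed by LC-MS/MS, and in selected cases monoesters from partial hydrolysis were also monitored. Ertapenem itself was incubated the same way as a control.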

[2] = Stability in human plasma assessed as compound remaining at 50 uM at 37 degC after 60 mins by LC-MS/MS method; format: ADME, cell-free; settings: read-out: Stability; summary of the method: as §1
[3] = Stability in pH 7.4 phosphate buffer assessed as compound remaining at 50 uM after 3 hrs by LC-MS/MS method; format: physicochemical; settings: read-out: Stability
[4] = Stability in pH 6.5 simulated gastrointestinal fluid assessed as compound remaining at 50 uM after 3 hrs by LC-MS/MS method; format: ADME; settings: read-out: Stability
Summary of the method: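 Compounds at 50 μM were incubated in fasted-state simulated intestinal fluid (FaSSIF, pH 6.5) for over 3 h. Percent remaining was determined by LC-MS/MS.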

Canis familiaris [5] = assay: AUC (0 to 8 hrs) in fasted Beagle dog assessed as ertapenem level at 10 mg/kg dosed through intraduodenal route by LC-MS/MS method; format: ADME, organism-based, Canis lupus familiaris, Plasma; set-up: time < 8 hr, dose 10 mg/kg, route intraduodenal; settings: in vivo, other
Summary of the method: (§2)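 Prodrugs were given intraduodenally to bypass stomach acid. Plasma was sampled at intervals over 8 h, and parent prodrug, the two monoester metabolites and ertapenem were quantified by LC-MS/MS. The lower limit of quantitation was 5 nM. AUC(0–8) was used, and it differed from AUC(0–∞) by ±20%. Vehicles were 30% Captisol or 0.5% methylcellulose, as solution or suspension depending on compound.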

Canis familiaris [6] = assay: Oral bioavailability in fasted Beagle dog assessed as assessed as ertapenem and monoetser metabolites level at 10 mg/kg dosed through intraduodenal route by LC-MS/MS method; format: ADME, organism-based, Canis lupus familiaris; settings: in vivo
Summary of the method: (§3)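 Total absorption followed intraduodenal dosing with LC-MS/MS of plasma over 8 h. It was calculated as the combined dose-normalized AUC of circulating parent prodrug, ertapenem and two monoesters, divided by dose-normalized AUC of ertapenem given iv. Vehicle was 30% Captisol or 0.5% methylcellulose.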

Canis familiaris [7] = assay: AUC (0 to 8 hrs) in fasted Beagle dog assessed as 8-OH, C-3 ester level at 10 mg/kg dosed through intraduodenal route by LC-MS/MS method; format: ADME, organism-based, Canis lupus familiaris, Plasma; set-up: time < 8 hr, dose 10 mg/kg, route intraduodenal; settings: in vivo, other; summary of the method: as §2
[8] = Stability in pH 2.0 simulated gastric fluid assessed as compound degradation to beta-lactam ring open products at 1 uM after 60 mins by LC-MS/MS method; format: ADME; settings: read-out: Drug degradation
Summary of the method: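 Incubation was in simulated gastric fluid (SGF, pH 2.0) for 60 min, with loss to the β-lactam ring-opened product measured by LC-MS/MS.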

Canis familiaris [9] = assay: (§4) AUC (0 to 8 hrs) in fasted Beagle dog at 10 mg/kg dosed through intraduodenal route by LC-MS/MS method; format: ADME, organism-based, Canis lupus familiaris, Plasma; set-up: time < 8 hr, dose 10 mg/kg, route intraduodenal; settings: in vivo, other, 8 h, BLD = below limit of detection; summary of the method: as §2
Canis familiaris [10] = assay: Oral bioavailability in fasted Beagle dog assessed as ertapenem level at 10 mg/kg dosed through intraduodenal route by LC-MS/MS method; format: ADME, organism-based, Canis lupus familiaris; settings: in vivo
Summary of the method: (§5)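 After intraduodenal dosing, plasma over 8 h was analysed by LC-MS/MS. Bioavailability was calculated as dose-normalized AUC of ertapenem formed from the prodrug divided by dose-normalized AUC of ertapenem dosed iv. Vehicle was 30% Captisol or 0.5% methylcellulose.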

Canis familiaris [11] = assay: AUC (0 to 8 hrs) in fasted Beagle dog assessed as 8-OH, benzoate ester level at 10 mg/kg dosed through intraduodenal route by LC-MS/MS method; format: ADME, organism-based, Canis lupus familiaris, Plasma; set-up: time < 8 hr, dose 10 mg/kg, route intraduodenal; settings: in vivo, other; summary of the method: as §2
[12] = as §4; format: ADME, organism-based, Canis lupus familiaris, Plasma; set-up: time < 8 hr, dose 10 mg/kg, route intraduodenal; settings: Beagle, plasma; summary of the method: as §2
Rattus norvegicus [13] = assay: AUC (0 to 8 hrs) in fasted Sprague-Dawley rat at 10 mg/kg dosed through intraduodenal route by LC-MS/MS method; format: ADME, organism-based, Plasma; set-up: time < 8 hr, dose 10 mg/kg, route intraduodenal; settings: in vivo, other, 8 h, BLD = below limit of detection; summary of the method: as §2
Rattus norvegicus [14] = assay: Oral bioavailability in fasted Sprague-Dawley rat assessed as ertapenem level at 10 mg/kg dosed through intraduodenal route by LC-MS/MS method; format: ADME, organism-based; settings: in vivo; summary of the method: as §5
Rattus norvegicus [15] = assay: AUC (0 to 8 hrs) in fasted Sprague-Dawley rat assessed as ertapenem level at 10 mg/kg dosed through intraduodenal route by LC-MS/MS method; format: ADME, organism-based, Plasma; set-up: time < 8 hr, dose 10 mg/kg, route intraduodenal; settings: in vivo, other; summary of the method: as §2
Rattus norvegicus [16] = assay: Oral bioavailability in fasted Sprague-Dawley rat assessed as ertapenem and monoetser metabolites level at 10 mg/kg dosed through intraduodenal route by LC-MS/MS method; format: ADME, organism-based; settings: in vivo; summary of the method: as §3
Rattus norvegicus [17] = assay: AUC (0 to 8 hrs) in fasted Sprague-Dawley rat assessed as 8-OH, C-3 ester level at 10 mg/kg dosed through intraduodenal route by LC-MS/MS method; format: ADME, organism-based, Plasma; set-up: time < 8 hr, dose 10 mg/kg, route intraduodenal; settings: in vivo, other, BLD = below limit of detection; summary of the method: as §2
Rattus norvegicus [18] = assay: AUC (0 to 8 hrs) in fasted Sprague-Dawley rat assessed as 8-OH, benzoate ester level at 10 mg/kg dosed through intraduodenal route by LC-MS/MS method; format: ADME, organism-based, Plasma; set-up: time < 8 hr, dose 10 mg/kg, route intraduodenal; settings: in vivo, other, BLD = below limit of detection; summary of the method: as §2

remaining at 1 h, 50 µM [1] [%] | remaining at 1 h, 50 µM [2] [%] | remaining at 3 h, 50 µM [3] [%] | remaining at 3 h, 50 µM [4] [%] | AUC (Canis familiaris [5]) [µM·h] | F (Canis familiaris [6]) [%] | AUC (Canis familiaris [7]) [µM·h] | degraded at 1 h, 1 µM [8] [%] | AUC (Canis familiaris [9]) | F (Canis familiaris [10]) [%] | AUC (Canis familiaris [11]) [µM·h] | AUC(0-t) at 8 h [12] [µM·h] | AUC (Rattus norvegicus [13]) | F (Rattus norvegicus [14]) [%] | F (Rattus norvegicus [16]) [%] | Compound | further results
0 | 9 | > 95 | > 95 | 3.4 | 14.4 | 0.7 | > 25 | BLD | 6.4 | 3.1 | – | – | – | – | CCOC(=O)C1=C(S[C@H]2C[C@@H](C(=O)Nc3cccc(C(=O)OCC)c3)N(C(=O)OCc3oc(=O)oc3C)C2)[C@H](C)[C@@H]2[C@@H]([C@@H](C)O)C(=O)N12 | –
0 | 7 | > 95 | > 95 | 7.3 | 11 | – | > 25 | – | 9.8 | – | 1 | – | – | – | CCCOC(=O)C1=C(S[C@@H]2CN[C@H](C(=O)Nc3cccc(C(=O)OCCC)c3)C2)[C@H](C)[C@@H]2[C@@H]([C@@H](C)O)C(=O)N12 | –
0 | 37 | > 95 | > 95 | 11.3 | 23.3 | 1.8 | > 25 | – | 15.4 | 2.2 | < 0.1 | – | – | – | CCOC(=O)C1=C(S[C@@H]2CN[C@H](C(=O)Nc3cccc(C(=O)OCC)c3)C2)[C@H](C)[C@@H]2[C@@H]([C@@H](C)OC(C)=O)C(=O)N12 | –
3 | 6 | > 95 | > 95 | 6.7 | 12 | 0.8 | > 25 | – | 10.2 | 0.2 | 0.2 | BLD | 3 | 3 | C[C@@H](O)[C@H]1C(=O)N2C(C(=O)OCC(F)(F)F)=C(S[C@@H]3CN[C@H](C(=O)Nc4cccc(C(=O)OCC(F)(F)F)c4)C3)[C@H](C)[C@H]12 | AUC (Rattus norvegicus [15]): 1.7 µM·h
0 | 30 | > 95 | > 95 | 10.1 | 16 | – | > 25 | – | 13.4 | – | 0.1 | – | – | – | CC(=O)O[C@H](C)[C@H]1C(=O)N2C3=C(S[C@@H]4CN[C@@H](C4)C(=O)Nc4cccc(c4)C(=O)OCOCOC3=O)[C@H](C)[C@H]12 | –
0 | 10 | > 95 | > 95 | 0.2 | 0.4 | – | > 25 | BLD | 0.4 | – | – | BLD | 0.3 | 0.3 | C[C@@H](O)[C@H]1C(=O)N2C(C(=O)OCc3oc(=O)oc3C(C)(C)C)=C(S[C@@H]3CN[C@H](C(=O)Nc4cccc(C(=O)OCc5oc(=O)oc5C(C)(C)C)c4)C3)[C@H](C)[C@H]12 | AUC (Rattus norvegicus [15]): 0.2 µM·h
2 | 1 | > 95 | > 95 | 9.4 | 16.9 | – | > 25 | – | 13.1 | – | 2.8 | – | – | – | CCCCOC(=O)C1=C(S[C@@H]2CN[C@H](C(=O)Nc3cccc(C(=O)OCCCC)c3)C2)[C@H](C)[C@@H]2[C@@H]([C@@H](C)O)C(=O)N12 | –
0 | 0 | > 95 | > 95 | 1.6 | 2.9 | – | > 25 | BLD | 2.9 | – | – | – | – | – | CCC(=O)OCOC(=O)C1=C(S[C@@H]2CN[C@H](C(=O)Nc3cccc(C(=O)OCOC(=O)CC)c3)C2)[C@H](C)[C@@H]2[C@@H]([C@@H](C)O)C(=O)N12 | AUC (Canis familiaris [7]; BLD = below limit of detection): BLD
0 | 0 | > 95 | > 95 | 12 | 24.2 | 3.9 | > 25 | – | 14.3 | 3.6 | 0.8 | – | – | – | COC(=O)C1=C(S[C@@H]2CN[C@H](C(=O)Nc3cccc(C(=O)OC)c3)C2)[C@H](C)[C@@H]2[C@@H]([C@@H](C)O)C(=O)N12 | –
0 | 15 | > 95 | > 95 | – | – | – | > 25 | – | – | – | – | BLD | 1.2 | 1.2 | CC(C)C(=O)OCOC(=O)C1=C(S[C@@H]2CN[C@H](C(=O)Nc3cccc(C(=O)[O-])c3)C2)[C@H](C)[C@@H]2[C@@H]([C@@H](C)O)C(=O)N12.[Na+] | AUC (Rattus norvegicus [15]): 0.7 µM·h; AUC (Rattus norvegicus [17]): BLD
6 | 8 | > 95 | > 95 | – | – | – | > 25 | – | – | – | – | BLD | 0.9 | 0.9 | CC(C)c1oc(=O)oc1COC(=O)C1=C(S[C@@H]2CN[C@H](C(=O)Nc3cccc(C(=O)OCc4oc(=O)oc4C(C)C)c3)C2)[C@H](C)[C@@H]2[C@@H]([C@@H](C)O)C(=O)N12 | AUC (Rattus norvegicus [15]): 0.4 µM·h
4 | 80 | > 95 | > 95 | – | 1.1 | – | > 25 | – | – | – | 0.6 | – | – | – | CCCCCCCCOC(=O)C1=C(S[C@@H]2CN[C@H](C(=O)Nc3cccc(C(=O)OCCCCCCCC)c3)C2)[C@H](C)[C@@H]2[C@@H]([C@@H](C)O)C(=O)N12 | AUC (Canis familiaris [5]; BLD = below limit of detection): BLD; F (Canis familiaris [10]; BLD = below limit of detection): BLD
0 | 38 | > 95 | > 95 | 6.5 | 14.9 | 0.9 | > 25 | BLD | 9.7 | 1 | – | – | – | – | CCOC(=O)C1=C(S[C@@H]2CN[C@H](C(=O)Nc3cccc(C(=O)OCC)c3)C2)[C@H](C)[C@@H]2[C@@H]([C@@H](C)OC(=O)[C@@H](N)C(C)C)C(=O)N12 | –
0 | 22 | > 95 | > 95 | 9.1 | 20.2 | 1.3 | > 25 | BLD | 12.6 | 1.6 | – | – | – | – | CCOC(=O)C1=C(S[C@@H]2CN[C@H](C(=O)Nc3cccc(C(=O)OCC)c3)C2)[C@H](C)[C@@H]2[C@@H]([C@@H](C)OC(=O)CC)C(=O)N12 | –
– | – | > 95 | > 95 | – | 3.07 | < 0.1 | > 25 | BLD | 3 | – | – | BLD | 0.4 | 0.4 | C[C@@H](O)[C@H]1C(=O)N2C(C(=O)OCOC(=O)C(C)(C)C)=C(S[C@@H]3CN[C@H](C(=O)Nc4cccc(C(=O)OCOC(=O)C(C)(C)C)c4)C3)[C@H](C)[C@H]12 | AUC (Rattus norvegicus [17]): BLD; AUC (Rattus norvegicus [18]): BLD; AUC (Canis familiaris [11]; BLD = below limit of detection): BLD
